Screening data: PubChem, several laboratories
Not all results are given here.
KCNK9 inh = KCNK9 potassium channel inhibitors, primary screen, HEK293 cells, thallium flux; Potassium channel subfamily K member 9 (Homo sapiens), Q9NPC2; FluxOR thallium flux fluorescence; hits give low values; B-score at 10 µM; 310,000 compounds, 1.2% hits; AID 488922, 2010;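 active = ratio B-score over 3 SD below the library mean, with starting fluorescence within 5 SD of its mean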;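 note: negative B-score means less thallium flux so channel inhibition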
hERG protect = hERG rescue from dofetilide block, primary screen, cell-based, CHO-hERG, FluxOR thallium flux, dofetilide IC70; Voltage-gated inwardly rectifying potassium channel KCNH2 (Homo sapiens), Q12809; dofetilide IC70 present; activation (rescue from dofetilide block), less the hit threshold, % at 10 µM; 310,000 compounds, 0.51% hits; AID 1511, 2009;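 active = activation above the mean of controls blocked by dofetilide plus 5 SD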;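 note: thallium influx through hERG after potassium depolarization seen as dye fluorescence rise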
Cl transport mod = KCC2 cotransporter modulators, thallium flux, primary screen, cell-based, HEK293 KCC2, FluoZin-2 fluorescence, MLSMR; 190,000 compounds, 2.2% hits; Solute carrier family 12 member 5 (Homo sapiens), Q9H2X9; KCC2 cells, thallium flux FluoZin-2 fluorescence; B-score of Tl+ flux slope (higher = more flux/activation; lower = inhibition) at 10 µM;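 active = thallium flux slope and its plate-corrected score both differing from the plate sample mean at a set confidence after two filtering rounds, in either direction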;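 note: slope of fluorescence scaled to starting intensity during 10 to 20 s after thallium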
KCNQ1 pot = potentiators or activators of KCNQ1 channel, primary screen, cell-based, thallium flux, high-throughput | Potassium voltage-gated channel subfamily KQT member 1 (Homo sapiens), P51787 | CHO-K1 KCNQ1, thallium flux FluxOR fluorescence; hits give high values | B-score at 10 µM | 310,000 compounds, 0.35% hits | AID 2648, 2010;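 active = fluorescence ratio B-score, a plate-corrected score, at least three library SD, with initial intensity B-score within 5 SD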
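System: CHO-K1 cells stably expressing KCNQ1 / Medium: assay buffer for compound exposure, DMSO matched across wells / Reagent: thallium- and potassium-containing depolarizing buffer / Compound: one concentration, matched DMSO / Incubation: 20 min compound pretreatment at room temperature / Measured by: kinetic FluxOR fluorescence, 10 s baseline plus 110 s post-stimulus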
KCNK3 block = human KCNK3 channel inhibitors, primary screen, CHO cells, FluxOR thallium flux, B-score | Potassium channel subfamily K member 3 (Homo sapiens), O14649 | FluxOR fluorescence; hits give low values | B-score at 10 µM | 340,000 compounds, 0.84% hits | AID 602410, 2012;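 active = B-score under library mean minus 4 SD, starting fluorescence ratio at most library mean plus 5 SD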;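 note: more negative B-score means stronger inhibition of thallium flux through KCNK3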
Target sequence (O14649 whole entry, looked up): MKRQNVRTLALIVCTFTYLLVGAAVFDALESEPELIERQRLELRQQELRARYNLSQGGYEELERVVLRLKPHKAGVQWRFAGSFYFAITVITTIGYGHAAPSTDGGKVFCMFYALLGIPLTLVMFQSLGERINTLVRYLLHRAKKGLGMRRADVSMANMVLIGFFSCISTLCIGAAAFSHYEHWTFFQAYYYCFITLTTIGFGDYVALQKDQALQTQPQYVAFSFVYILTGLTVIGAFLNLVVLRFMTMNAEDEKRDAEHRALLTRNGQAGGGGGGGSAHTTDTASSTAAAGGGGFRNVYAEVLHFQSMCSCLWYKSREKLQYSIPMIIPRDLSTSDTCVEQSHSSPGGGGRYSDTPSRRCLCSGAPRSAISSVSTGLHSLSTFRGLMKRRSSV
KCNQ1 block = inhibitors of human KCNQ1 channel, primary screen, cell-based, thallium flux, high-throughput; Potassium voltage-gated channel subfamily KQT member 1 (Homo sapiens), P51787; CHO-K1 KCNQ1, FluxOR thallium flux fluorescence; hits give high values; B-score at 10 µM; 310,000 compounds, 1.3% hits; AID 2642, 2010;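 active = compounds whose thallium flux B-score, printed positive for inhibition, exceeds three library SD while starting fluorescence stays within three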;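 note: channel opened by potassium depolarization with thallium stimulus after 20 min compound exposure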
KCNK9 block conf = KCNK9 potassium channel inhibitors, confirmation, HEK293 cells, thallium flux, duplicate | shares compounds with KCNK9 inh | FluxOR thallium flux fluorescence | inhibition, % at 10 µM | 4,900 compounds, 43% hits | AID 492992, 2010;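 active = thallium signal inhibited by more than 5 SD of the compound-free buffer control wells, on both duplicate plates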;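 note: 0% = assay buffer control wells without compound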
Kir21 sel = mouse Kir2.1 channel inhibition, confirmation, selectivity assay for KCNK9 modulator project, cell-based, HEK293, thallium flux; inhibition, % at 10 µM; 4,900 compounds, 4% hits; Kir2.1 cells, FluxOR thallium flux fluorescence; shares compounds with KCNK9 inh; AID 492993, 2010;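 active = thallium signal drop more than 5 SD beyond the mean of the no-compound control wells, seen in both duplicate plates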;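 note: signal is fluorescence rise after thallium addition divided by baseline fluorescence; plate controls were assay buffer only for no effect and full block by chlorpromazine control for full effect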
HEK293 Tl ctr = thallium flux in non-induced HEK293 cells, confirmation, counter-screen for KCNK9 inhibitor project, cell-based, second counter screen, non-induced KCNK9-HEK293; AID 492997, 2010; shares compounds with KCNK9 inh; FluxOR thallium flux; inhibition, % at 10 µM; 4,900 compounds, 40% hits;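 active = thallium signal drop beyond 5 SD of the untreated control mean, on both duplicate plates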;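 note: plate controls were buffer only IC0 wells for no effect and SID17386958 at its maximal inhibitory level for full effect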
An asterisk follows results filed as active.

Results for O=[N+]([O-])c1ccccc1Nc1c2ccccc2nc2ccccc12 ?
KCNK9 inh: inactive; hERG protect: -22; Cl transport mod: 0.56; KCNQ1 pot: inactive; KCNK3 block: inactive; KCNQ1 block: inactive

Results for COc1ccc(OC)c(/C=C2\SC(=S)N(NS(=O)(=O)c3ccccc3)C2=O)c1 ?
KCNK9 inh: inactive; hERG protect: -7; KCNQ1 pot: inactive; KCNK3 block: inactive; KCNQ1 block: inactive

How did Cc1ccsc1C(=O)N(C)CC(=O)Nc1ccccc1Br do in these assays?
KCNK3 block: inactive

How did Cc1nc2ccccc2n1CCOc1ccccc1 do in these assays?
KCNK9 inh: inactive; hERG protect: -1; KCNQ1 pot: inactive; KCNK3 block: inactive; KCNQ1 block: inactive

Results for CC(C)(C)c1ccc(C(=O)NNC(=O)CCc2ccccc2)cc1 ?
KCNK9 inh: inactive; hERG protect: -4; KCNQ1 pot: inactive; KCNK3 block: inactive; KCNQ1 block: inactive

What do the screens show for `CCOc1ccc(C(=O)Nc2cc(NC(=O)c3ccc(OCC)c(Cl)c3)cc(C(=O)O)c2)cc1Cl`?
KCNK9 inh: inactive; hERG protect: -10; Cl transport mod: -0.27; KCNQ1 pot: inactive; KCNK3 block: inactive; KCNQ1 block: inactive; KCNK9 block conf: inactive; Kir21 sel: inactive; HEK293 Tl ctr: inactive

What do the screens show for `CCOC(=O)c1c(NC(=O)CSc2nnc(CNc3ccc(F)cc3)o2)sc(C)c1C`?
KCNK9 inh: inactive; hERG protect: -12; Cl transport mod: -1.7; KCNQ1 pot: inactive; KCNK3 block: inactive; KCNQ1 block: inactive

Results for N#Cc1c(-c2ccc(Cl)cc2)c(-c2ccc(Cl)cc2)nn(CCO)c1=O ?
KCNK3 block: inactive

What do the screens show for `COc1ccc(OCC(=O)NC2CCCN(Cc3ccc(Cl)cc3)C2)cc1` (stereo not drawn)?
KCNK9 inh: inactive; hERG protect: -6; KCNQ1 pot: inactive; KCNK3 block: inactive; KCNQ1 block: inactive

How did FC(F)(F)c1nnc(-c2ccccc2)nc1Sc1ccc(Cl)cc1 do in these assays?
KCNK9 inh: inactive; hERG protect: -18; Cl transport mod: 0.3; KCNQ1 pot: inactive; KCNK3 block: inactive; KCNQ1 block: inactive; KCNK9 block conf: inactive; Kir21 sel: inactive; HEK293 Tl ctr: inactive
